Each molecule was assayed against T1, OR1G1 (Homo sapiens) (UniProt P47890). Conditions: stereoisomer not certain.
T1 sequence (whole entry): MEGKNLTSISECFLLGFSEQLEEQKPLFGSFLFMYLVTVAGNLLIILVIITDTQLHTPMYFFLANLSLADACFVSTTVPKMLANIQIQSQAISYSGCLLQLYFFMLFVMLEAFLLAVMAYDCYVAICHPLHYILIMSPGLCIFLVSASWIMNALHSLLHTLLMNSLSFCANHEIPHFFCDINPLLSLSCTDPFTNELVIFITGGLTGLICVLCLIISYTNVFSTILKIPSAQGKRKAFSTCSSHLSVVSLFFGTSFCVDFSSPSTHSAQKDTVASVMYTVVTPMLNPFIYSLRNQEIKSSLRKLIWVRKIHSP
Outline: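 Values were gathered from published papers (main text and supplementary material), with extra details requested from the original authors when needed, and checked for typos and inconsistencies. Each receptor–molecule pair is called responsive (active) if the original authors judged the measured signal statistically different from baseline, and non-responsive (inactive) otherwise. Assay methods varied by source, often transient mammalian cell-line luciferase assays. Recorded details include cell line, G-protein, co-transfected protein and tags.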

| Structure (SMILES) | odorant receptor agonist call |
| --- | --- |
| CCCCCCC1CCC(=O)O1 (centres undefined) | active |
| CCCCCCO | active |
| CSC | inactive |
| CCCCCCCCCC(=O)[O-].[H+] | active |
| CCC=C(C)C(O)CCCCC (centres undefined) | inactive |
| CCCCCCC(=O)OCC | inactive |
| CCCCCC1C(=O)CCC1CC(=O)OC (centres undefined) | active |
| CCCCCCCC(=O)OCC | active |
| Cc1occc(=O)c1O | active |
| CCCCCCCCCCC(C)=O | inactive |
| CCCCCC(=O)CC | inactive |
| CCCCCCCCCC(=O)OCC | active |
| CCCCCCCC(=O)[O-].[H+] | inactive |
| CCCCCCCC(C)=O | active |
| CCCCCCCCCO | active |
| CCCCCCCCCC(=O)OC | active |
| CC1CC(C)(c2ccccc2)CO1 (centres undefined) | inactive |

| Structure (SMILES) | odorant receptor agonist call |
| --- | --- |
| O=C(O)C=Cc1ccccc1 | inactive |
| CCCCCCCCC(=O)OC | active |
| CCC(=O)O | inactive |
| CCCCCCC(C)O (centres undefined) | active |
| Cc1ccc(C(C)C)c(O)c1 | active |
| CCOC(=O)CC1(C)OCCO1 | inactive |
| CC(C)(C)C1CCCCC1OCCCCO (centres undefined) | inactive |
| COc1ccc(C)cc1 | inactive |
| CCCCCC1COCCC1OC(C)=O (centres undefined) | inactive |
| COc1ccccc1 | inactive |
| CCCCC(O)CCC (centres undefined) | active |
| CCCC(=O)SC | active |
| Cc1ccc(C(C)C)cc1O | inactive |
| CCCCC1CCC(=O)O1 (centres undefined) | inactive |
| c1ccc2[nH]ccc2c1 | inactive |
| c1cscn1 | active |
| CCCCC(CC)CO (centres undefined) | active |

Source: the M2OR odorant receptor database
